Assay results published in ChEMBL document CHEMBL1156112, “Discovery of 3-(1H-indol-3-yl)-4-[2-(4-methylpiperazin-1-yl)quinazolin-4-yl]pyrrole-2,5-dione (AEB071), a potent and selective inhibitor of protein kinase C isotypes” (J Med Chem, 2009).
Each block holds one compound with its values, some of them ahead of it. The source made the active and inactive calls. No cut-off for these calls is given here.

Assays:
[1] = biological target: Protein kinase C beta type (Homo sapiens, UniProt P05771); experiment: Inhibition of PKCbeta1 by SPA
Sequence of Protein kinase C beta type (P05771 whole entry): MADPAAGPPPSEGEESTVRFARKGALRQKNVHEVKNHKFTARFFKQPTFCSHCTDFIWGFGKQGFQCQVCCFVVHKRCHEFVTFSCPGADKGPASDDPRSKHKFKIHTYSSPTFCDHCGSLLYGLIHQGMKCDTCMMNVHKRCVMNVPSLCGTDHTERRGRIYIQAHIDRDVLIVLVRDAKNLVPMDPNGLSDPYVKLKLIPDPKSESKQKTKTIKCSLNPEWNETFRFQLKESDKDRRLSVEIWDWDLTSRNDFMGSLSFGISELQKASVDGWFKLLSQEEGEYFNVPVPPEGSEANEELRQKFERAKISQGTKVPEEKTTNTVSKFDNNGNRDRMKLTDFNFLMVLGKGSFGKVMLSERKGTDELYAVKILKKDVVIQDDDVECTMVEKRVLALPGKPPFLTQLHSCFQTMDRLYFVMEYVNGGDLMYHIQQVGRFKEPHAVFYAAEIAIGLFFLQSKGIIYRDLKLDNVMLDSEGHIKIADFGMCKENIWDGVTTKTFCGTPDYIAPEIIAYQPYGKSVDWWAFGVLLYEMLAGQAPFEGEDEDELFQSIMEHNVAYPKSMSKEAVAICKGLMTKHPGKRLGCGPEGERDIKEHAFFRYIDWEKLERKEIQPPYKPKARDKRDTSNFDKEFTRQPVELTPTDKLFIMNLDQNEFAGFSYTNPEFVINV

[2] = biological target: Protein kinase C alpha type (Homo sapiens, UniProt P17252); experiment: Inhibition of PKCalpha by SPA
[3] = biological target: Protein kinase C theta type (Homo sapiens, UniProt Q04759); experiment: Inhibition of PKCtheta by SPA
Sequence of Protein kinase C theta type (Q04759 whole entry): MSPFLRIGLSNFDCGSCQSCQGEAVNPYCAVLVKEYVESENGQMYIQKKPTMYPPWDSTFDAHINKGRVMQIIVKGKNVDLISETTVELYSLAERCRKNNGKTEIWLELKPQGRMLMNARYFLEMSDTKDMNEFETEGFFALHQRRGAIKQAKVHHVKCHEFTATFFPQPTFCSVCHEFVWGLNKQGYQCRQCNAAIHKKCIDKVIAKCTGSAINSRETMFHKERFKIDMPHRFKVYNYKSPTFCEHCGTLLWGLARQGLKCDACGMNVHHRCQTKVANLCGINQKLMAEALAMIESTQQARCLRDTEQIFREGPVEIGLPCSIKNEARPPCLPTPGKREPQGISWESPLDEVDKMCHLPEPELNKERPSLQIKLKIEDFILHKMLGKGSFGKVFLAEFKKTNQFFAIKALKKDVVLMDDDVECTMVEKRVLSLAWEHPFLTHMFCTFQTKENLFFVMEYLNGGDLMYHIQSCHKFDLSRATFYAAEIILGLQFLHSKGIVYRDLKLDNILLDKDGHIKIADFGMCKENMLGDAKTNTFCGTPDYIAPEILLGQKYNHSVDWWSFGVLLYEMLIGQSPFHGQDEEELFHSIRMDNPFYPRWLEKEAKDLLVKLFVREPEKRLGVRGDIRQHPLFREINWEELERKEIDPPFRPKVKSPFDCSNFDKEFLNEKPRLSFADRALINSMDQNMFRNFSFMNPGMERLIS

[4] = biological target: T1, Protein kinase C epsilon type (Homo sapiens, UniProt Q02156); experiment: Inhibition of PKCepsilon by SPA
T1 sequence (Q02156 whole entry): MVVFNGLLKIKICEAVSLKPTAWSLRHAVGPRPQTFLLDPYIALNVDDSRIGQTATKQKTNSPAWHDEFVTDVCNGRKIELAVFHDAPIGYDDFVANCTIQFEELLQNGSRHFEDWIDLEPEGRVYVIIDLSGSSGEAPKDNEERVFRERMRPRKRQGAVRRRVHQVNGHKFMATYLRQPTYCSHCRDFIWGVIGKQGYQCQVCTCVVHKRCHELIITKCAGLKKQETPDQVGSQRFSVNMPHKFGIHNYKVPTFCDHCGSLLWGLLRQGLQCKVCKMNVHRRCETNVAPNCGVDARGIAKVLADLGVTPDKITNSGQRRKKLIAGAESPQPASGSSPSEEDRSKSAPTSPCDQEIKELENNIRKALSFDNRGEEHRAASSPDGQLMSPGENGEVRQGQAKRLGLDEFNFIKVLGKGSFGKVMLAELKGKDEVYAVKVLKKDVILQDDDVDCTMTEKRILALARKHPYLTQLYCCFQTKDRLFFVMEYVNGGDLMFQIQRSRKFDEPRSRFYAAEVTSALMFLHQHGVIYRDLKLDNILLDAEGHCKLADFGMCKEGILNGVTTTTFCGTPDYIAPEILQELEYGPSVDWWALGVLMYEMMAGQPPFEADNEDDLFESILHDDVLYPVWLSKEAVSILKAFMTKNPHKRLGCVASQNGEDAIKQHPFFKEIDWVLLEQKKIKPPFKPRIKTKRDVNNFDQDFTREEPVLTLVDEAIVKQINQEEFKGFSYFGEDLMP

[5] = biological target: Protein kinase C eta type (Homo sapiens, UniProt P24723); experiment: Inhibition of PKCeta by SPA
Sequence of Protein kinase C eta type (P24723 whole entry): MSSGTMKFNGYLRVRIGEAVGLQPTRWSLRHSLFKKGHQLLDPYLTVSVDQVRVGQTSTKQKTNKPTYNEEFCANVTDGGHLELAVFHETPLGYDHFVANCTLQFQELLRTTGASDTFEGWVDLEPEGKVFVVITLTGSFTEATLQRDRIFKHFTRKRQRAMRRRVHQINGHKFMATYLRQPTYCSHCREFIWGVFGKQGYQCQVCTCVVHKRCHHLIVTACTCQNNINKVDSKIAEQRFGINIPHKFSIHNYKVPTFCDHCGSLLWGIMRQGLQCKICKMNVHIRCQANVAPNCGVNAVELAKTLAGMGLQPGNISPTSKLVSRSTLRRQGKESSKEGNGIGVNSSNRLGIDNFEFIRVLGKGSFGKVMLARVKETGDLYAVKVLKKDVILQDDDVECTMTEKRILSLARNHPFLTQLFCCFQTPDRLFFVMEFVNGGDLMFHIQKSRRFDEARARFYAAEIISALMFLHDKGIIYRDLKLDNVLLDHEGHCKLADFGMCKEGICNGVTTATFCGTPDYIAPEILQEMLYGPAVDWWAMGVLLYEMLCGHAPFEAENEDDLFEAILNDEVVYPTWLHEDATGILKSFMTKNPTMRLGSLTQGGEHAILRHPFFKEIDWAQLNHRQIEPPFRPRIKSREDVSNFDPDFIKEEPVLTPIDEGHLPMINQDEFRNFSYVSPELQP

[6] = biological target: Protein kinase C delta type (Homo sapiens, UniProt Q05655); experiment: Inhibition of PKCdelta by SPA
Sequence of Protein kinase C delta type (Q05655 whole entry): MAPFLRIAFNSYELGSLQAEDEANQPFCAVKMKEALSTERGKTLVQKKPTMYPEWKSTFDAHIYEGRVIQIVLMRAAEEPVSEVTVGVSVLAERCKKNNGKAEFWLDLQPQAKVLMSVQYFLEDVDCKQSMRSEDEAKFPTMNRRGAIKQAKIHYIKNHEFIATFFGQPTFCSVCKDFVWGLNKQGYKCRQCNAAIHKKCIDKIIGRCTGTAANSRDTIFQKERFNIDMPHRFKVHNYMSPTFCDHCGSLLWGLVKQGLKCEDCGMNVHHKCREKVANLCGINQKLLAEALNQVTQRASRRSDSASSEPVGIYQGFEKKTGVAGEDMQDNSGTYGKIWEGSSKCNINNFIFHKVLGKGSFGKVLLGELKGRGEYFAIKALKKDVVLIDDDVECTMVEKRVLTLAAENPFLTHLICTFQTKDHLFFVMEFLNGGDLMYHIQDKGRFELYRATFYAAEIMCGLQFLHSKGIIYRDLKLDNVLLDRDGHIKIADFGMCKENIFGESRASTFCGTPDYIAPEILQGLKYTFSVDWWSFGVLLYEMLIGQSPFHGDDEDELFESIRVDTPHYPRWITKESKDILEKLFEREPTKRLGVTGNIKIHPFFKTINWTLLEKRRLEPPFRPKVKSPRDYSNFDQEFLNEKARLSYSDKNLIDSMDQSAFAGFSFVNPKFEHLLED

cells [7] = conditions: Homo sapiens, Jurkat
[8] = biological target: Vascular endothelial growth factor receptor 2 (Homo sapiens, UniProt P35968); experiment: Inhibition of human recombinant KDR
[9] = biological target: Rho-associated protein kinase 1 (Homo sapiens, UniProt Q13464); experiment: Inhibition of human recombinant ROCK1
Rattus norvegicus [10] = species: Rattus norvegicus; experiment: Immunosuppressive activity in rat localized graft-versus-host model; type: functional, organism-based
[11] = biological target: RAC-alpha serine/threonine-protein kinase (Homo sapiens, UniProt P31749); experiment: Inhibition of human recombinant Akt1
[12] = Dissociation constant, pKa of the compound; type: physicochemical
[13] = Volume of distribution at steady state in OFA rat at 5 mg/kg, iv; type: ADME, organism-based; set-up: dose 5 mg/kg, route intravenous; conditions: in vivo, read-out: Vdss
How it was run: (§1)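 Rats dosed either 5 mg/kg iv in 75% saline (0.9%)-25% PEG400 or 20 mg/kg po in 75% water-25% PEG400. OFA or Lewis rats were used depending on the compound. Values are averages of three animals. AUC is extrapolated to infinity. Oral bioavailability (F) comes from the po and iv exposures.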

[14] = Oral bioavailability in OFA rat at 20 mg/kg, po; type: ADME, organism-based; conditions: in vivo; how it was run: as §1
[15] = biological target: Tyrosine-protein kinase ABL1 (Homo sapiens, UniProt P00519); experiment: Inhibition of human recombinant Abl
[16] = biological target: Vascular endothelial growth factor receptor 3 (Homo sapiens, UniProt P35916); experiment: Inhibition of human recombinant Flt4
[17] = biological target: Phosphatidylinositol 4,5-bisphosphate 3-kinase catalytic subunit gamma isoform (Homo sapiens, UniProt P48736); experiment: Inhibition of human recombinant PI3Kgamma
[18] = biological target: Tyrosine-protein kinase BTK (Homo sapiens, UniProt Q06187); experiment: Inhibition of human recombinant Btk
[19] = Clearance in OFA rat at 5 mg/kg, iv; type: ADME, organism-based; set-up: dose 5 mg/kg, route intravenous; conditions: in vivo; how it was run: as §1
Rattus norvegicus [20] = species: Rattus norvegicus; experiment: Prolongation of allograft survival in rat heterotropic heart transplant model; type: functional, organism-based
[21] = biological target: Insulin-like growth factor 1 receptor (Homo sapiens, UniProt P08069); experiment: Inhibition of human recombinant IGF1R
[22] = biological target: Glycogen synthase kinase-3 beta (Homo sapiens, UniProt P49841); experiment: Inhibition of human recombinant GSK3-beta
[23] = biological target: Cyclin-dependent kinase 2/cyclin A (Homo sapiens, UniProt P24941); experiment: Inhibition of human recombinant CDK2/cyclin A; type: protein-complex assay
[24] = biological target: Tyrosine-protein kinase JAK1 (Homo sapiens, UniProt P23458); experiment: Inhibition of human recombinant JAK1
[25] = biological target: Tyrosine-protein kinase SYK (Homo sapiens, UniProt P43405); experiment: Inhibition of human recombinant Syk
[26] = biological target: ALK tyrosine kinase receptor (Homo sapiens, UniProt Q9UM73); experiment: Inhibition of human recombinant Alk
[27] = Cmax in OFA rat at 20 mg/kg, po; type: ADME, organism-based; set-up: dose 20 mg/kg, route oral; conditions: in vivo; how it was run: as §1
[28] = biological target: Mast/stem cell growth factor receptor Kit (Homo sapiens, UniProt P10721); experiment: Inhibition of human recombinant Kit
[29] = biological target: Tyrosine-protein kinase Lck (Homo sapiens, UniProt P06239); experiment: Inhibition of human recombinant Lck
[30] = biological target: Mitogen-activated protein kinase 10 (Homo sapiens, UniProt P53779); experiment: Inhibition of human recombinant JNK3
[31] = AUC (0 to infinity) in OFA rat at 5 mg/kg, iv; type: ADME, organism-based; set-up: time infinity, dose 5 mg/kg, route intravenous; conditions: plasma; how it was run: as §1
[32] = biological target: Tyrosine-protein kinase receptor UFO (Homo sapiens, UniProt P30530); experiment: Inhibition of human recombinant Axl
Cynomolgus monkey = experiment: Prolongation of allograft survival in cynomolgus monkey renal allograft model; type: functional, organism-based; conditions: Macaca fascicularis
cells [33] = conditions: Mus musculus, CBA, Bone marrow cell
[34] = biological target: Mitogen-activated protein kinase 14 (Homo sapiens, UniProt Q16539); experiment: Inhibition of human recombinant p38alpha
Splenocyte = experiment: cells; conditions: Mus musculus, BALB/c
[35] = biological target: Tyrosine-protein kinase JAK3 (Homo sapiens, UniProt P52333); experiment: Inhibition of human recombinant JAK3
[36] = biological target: Tyrosine-protein kinase Fyn (Homo sapiens, UniProt P06241); experiment: Inhibition of human recombinant Fyn
Sequence of Tyrosine-protein kinase Fyn (P06241 whole entry, canonical isoform): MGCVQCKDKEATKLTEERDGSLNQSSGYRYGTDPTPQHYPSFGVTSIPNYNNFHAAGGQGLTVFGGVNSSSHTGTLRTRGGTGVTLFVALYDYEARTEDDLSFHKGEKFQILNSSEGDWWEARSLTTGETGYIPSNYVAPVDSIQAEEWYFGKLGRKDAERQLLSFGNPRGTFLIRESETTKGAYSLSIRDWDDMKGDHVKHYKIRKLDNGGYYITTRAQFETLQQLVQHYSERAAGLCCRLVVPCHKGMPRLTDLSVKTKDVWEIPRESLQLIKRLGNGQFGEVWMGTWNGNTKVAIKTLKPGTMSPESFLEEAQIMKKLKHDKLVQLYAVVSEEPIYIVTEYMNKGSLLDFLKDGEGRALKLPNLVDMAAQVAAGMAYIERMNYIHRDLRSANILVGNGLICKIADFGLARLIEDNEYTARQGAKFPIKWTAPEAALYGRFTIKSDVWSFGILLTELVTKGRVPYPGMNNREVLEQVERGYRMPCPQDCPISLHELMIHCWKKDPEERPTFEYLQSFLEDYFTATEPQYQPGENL

[37] = biological target: Phosphatidylinositol 4,5-bisphosphate 3-kinase catalytic subunit alpha isoform (Homo sapiens, UniProt P42336); experiment: Inhibition of human recombinant PI3Kalpha
[38] = Elimination half life in OFA rat at 5 mg/kg, iv; type: ADME, organism-based; set-up: dose 5 mg/kg, route intravenous; conditions: in vivo, read-out: beta t1/2 (converted); how it was run: as §1
Focal adhesion kinase 1 = Focal adhesion kinase 1 (Homo sapiens, UniProt Q05397); experiment: Inhibition of human recombinant FAK
[39] = biological target: Tyrosine-protein kinase ZAP-70 (Homo sapiens, UniProt P43403); experiment: Inhibition of human recombinant ZAP70
[40] = Tmax in OFA rat at 20 mg/kg, po; type: ADME, organism-based; set-up: dose 20 mg/kg, route oral; conditions: in vivo; how it was run: as §1
[41] = biological target: Tyrosine-protein kinase JAK2 (Homo sapiens, UniProt O60674); experiment: Inhibition of human recombinant JAK2
[42] = biological target: Phosphatidylinositol 4,5-bisphosphate 3-kinase catalytic subunit delta isoform (Homo sapiens, UniProt O00329); experiment: Inhibition of human recombinant PI3Kdelta
[43] = biological target: Protein kinase C zeta type (Homo sapiens, UniProt Q05513); experiment: Inhibition of PKCzeta by SPA
[44] = biological target: Tyrosine-protein kinase HCK (Homo sapiens, UniProt P08631); experiment: Inhibition of human recombinant Hck
[45] = biological target: Mitogen-activated protein kinase 9 (Homo sapiens, UniProt P45984); experiment: Inhibition of human recombinant JNK2
[46] = biological target: Receptor tyrosine-protein kinase erbB-2 (Homo sapiens, UniProt P04626); experiment: Inhibition of human recombinant HER2
[47] = biological target: Hepatocyte growth factor receptor (Homo sapiens, UniProt P08581); experiment: Inhibition of human recombinant Met
[48] = biological target: Serine/threonine-protein kinase PAK 2 (Homo sapiens, UniProt Q13177); experiment: Inhibition of human recombinant PAK2
[49] = biological target: Mitogen-activated protein kinase 8 (Homo sapiens, UniProt P45983); experiment: Inhibition of human recombinant JNK1
[50] = biological target: Proto-oncogene tyrosine-protein kinase receptor Ret (Homo sapiens, UniProt P07949); experiment: Inhibition of human recombinant Ret
[51] = biological target: Phosphatidylinositol 4,5-bisphosphate 3-kinase catalytic subunit beta isoform (Homo sapiens, UniProt P42338); experiment: Inhibition of human recombinant PI3Kbeta
Sequence of Phosphatidylinositol 4,5-bisphosphate 3-kinase catalytic subunit beta isoform (P42338 whole entry, canonical isoform): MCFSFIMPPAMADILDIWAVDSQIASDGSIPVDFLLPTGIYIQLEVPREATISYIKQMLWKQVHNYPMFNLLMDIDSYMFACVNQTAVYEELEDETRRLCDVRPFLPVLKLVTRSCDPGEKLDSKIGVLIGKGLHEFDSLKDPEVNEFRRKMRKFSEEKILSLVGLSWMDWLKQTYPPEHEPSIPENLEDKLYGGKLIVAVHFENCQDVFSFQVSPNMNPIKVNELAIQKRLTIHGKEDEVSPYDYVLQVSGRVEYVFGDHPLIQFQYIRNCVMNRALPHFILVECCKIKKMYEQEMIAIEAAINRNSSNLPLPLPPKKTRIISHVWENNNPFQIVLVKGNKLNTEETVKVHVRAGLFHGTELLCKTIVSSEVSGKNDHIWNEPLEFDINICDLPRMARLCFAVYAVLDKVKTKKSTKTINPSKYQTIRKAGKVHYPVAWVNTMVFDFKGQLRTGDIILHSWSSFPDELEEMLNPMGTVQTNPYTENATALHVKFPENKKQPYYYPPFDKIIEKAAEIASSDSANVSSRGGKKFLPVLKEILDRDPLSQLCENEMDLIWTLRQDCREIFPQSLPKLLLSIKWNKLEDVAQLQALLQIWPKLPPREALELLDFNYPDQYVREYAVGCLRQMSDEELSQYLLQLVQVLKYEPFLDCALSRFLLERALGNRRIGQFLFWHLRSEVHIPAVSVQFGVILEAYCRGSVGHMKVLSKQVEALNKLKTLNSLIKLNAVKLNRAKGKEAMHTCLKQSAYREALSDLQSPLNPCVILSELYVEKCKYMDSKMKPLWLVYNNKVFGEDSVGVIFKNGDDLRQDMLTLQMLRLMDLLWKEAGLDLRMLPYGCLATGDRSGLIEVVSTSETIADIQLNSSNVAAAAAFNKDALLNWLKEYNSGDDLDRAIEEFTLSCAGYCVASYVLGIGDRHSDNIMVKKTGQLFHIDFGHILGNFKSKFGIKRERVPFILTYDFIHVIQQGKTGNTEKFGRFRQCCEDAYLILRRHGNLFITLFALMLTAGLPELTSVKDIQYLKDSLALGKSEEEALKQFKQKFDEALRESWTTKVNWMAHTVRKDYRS

[52] = biological target: Rho-associated protein kinase 2 (Homo sapiens, UniProt O75116); experiment: Inhibition of human recombinant ROCK2
[53] = AUC (0 to infinity) in OFA rat at 20 mg/kg, po; type: ADME, organism-based; set-up: dose 20 mg/kg, route oral, time infinity; conditions: plasma; how it was run: as §1
Ephrin type-B receptor 4 = Ephrin type-B receptor 4 (Homo sapiens, UniProt P54760); experiment: Inhibition of human recombinant EphB4
cells [54] = conditions: Homo sapiens, Splenocyte
[55] = Inhibition of human recombinant PKA

IC50 [1]: 1270 nM
IC50 [2]: 1500 nM
IC50 [3]: 1380 nM
IC50 [4]: 1820 nM
IC50 [5]: 2540 nM
IC50 [6]: 794 nM
IC50 (cells [7]): > 3700 nM
SMILES: O=C1NC(=O)C(c2c[nH]c3ccccc23)=C1c1nc(N2CCOCC2)nc2ccccc12

IC50 [1]: > 315 nM
IC50 [2]: > 315 nM
IC50 [3]: > 315 nM
IC50 [4]: > 315 nM
IC50 [5]: > 315 nM
IC50 [6]: > 315 nM
SMILES: CN(C)CCCn1cc(C2=C(c3n[nH]c4ccccc34)C(=O)NC2=O)c2ccccc21

IC50 [8]: 3900 nM
IC50 [9]: > 10000 nM
IC50 [11]: > 10000 nM
pKa [12]: 7.4
Vd [13]: 6.5 L/kg
bioavailability [14]: 34%
IC50 [15]: 3300 nM
IC50 [16]: 4600 nM
IC50 [17]: > 10000 nM
IC50 [18]: > 10000 nM
clearance [19]: 51.2 mL/min/kg
IC50 [21]: > 10000 nM
IC50 [3]: 1 nM
IC50 [22]: 870 nM
IC50 [23]: 2300 nM
IC50 [24]: 7300 nM
IC50 [25]: > 10000 nM
IC50 [26]: > 10000 nM
Cmax [27]: 622 ng/mL
IC50 [28]: > 10000 nM
IC50 [29]: > 10000 nM
IC50 [30]: > 10000 nM
AUC(0-inf) [31]: 1630 ng·h/mL
IC50 [32]: 9100 nM
IC50 [4]: 6.2 nM
IC50 (cells [33]): 3700 nM
IC50 [34]: > 10000 nM
IC50 (Splenocyte): 128 nM
IC50 [35]: 1500 nM
IC50 [36]: 5500 nM
IC50 [37]: > 10000 nM
half-life [38]: 3.2 h
IC50 (Focal adhesion kinase 1): 8300 nM
IC50 [39]: > 10000 nM
IC50 [5]: 6.1 nM
IC50 [6]: 1.3 nM
Tmax [40]: 0.5 h
IC50 [41]: > 10000 nM
IC50 [42]: > 10000 nM
IC50 [43]: 5400 nM
IC50 [44]: > 10000 nM
IC50 [45]: > 10000 nM
IC50 [46]: > 10000 nM
IC50 [47]: > 10000 nM
IC50 [48]: > 10000 nM
IC50 [49]: > 10000 nM
IC50 [50]: > 10000 nM
IC50 [51]: > 10000 nM
IC50 [52]: > 10000 nM
AUC(0-inf) [53]: 2210 ng·h/mL
IC50 (Ephrin type-B receptor 4): > 10000 nM
IC50 (cells [54]): 34 nM
IC50 [55]: 3400 nM
IC50 (cells [7]): 54 nM
SMILES: CN1CCN(c2nc(C3=C(c4c[nH]c5ccccc45)C(=O)NC3=O)c3ccccc3n2)CC1 [SOTRASTAURIN]
Activity (Rattus norvegicus [10]): Active
Activity (Rattus norvegicus [20]): Active
Activity (Cynomolgus monkey): Active

IC50 [1]: 58 nM
IC50 [2]: 15 nM
IC50 [3]: 52 nM
IC50 [4]: 29 nM
IC50 [5]: 47 nM
IC50 [6]: 47 nM
IC50 (cells [7]): 668 nM
SMILES: CN(C)CCOc1cccc(C2=C(c3c[nH]c4ccccc34)C(=O)NC2=O)c1

IC50 [1]: 47 nM
IC50 [2]: 73 nM
IC50 [3]: 255 nM
IC50 [4]: 285 nM
IC50 [5]: 293 nM
IC50 [6]: 183 nM
SMILES: CN(C)CCCn1cc(C2=C(c3csc4ccccc34)C(=O)NC2=O)c2ccccc21
